The results in this text go back to ChEMBL document CHEMBL4342503, “Diazabicyclooctane Functionalization for Inhibition of β-Lactamases from Enterobacteria” (2020).

Active and inactive are the calls of the source. The calls are words filed in the database; no cut-off is given here.

In assay [1] the test system is Escherichia coli. The assay is described as follows: Antibacterial activity against Escherichia coli Top10 harboring AmpC assessed as cefotaxime MIC by CLSI protocol based method (reference value: 256 ug/ml). The assay is classed as functional.
Assay [2] deals with Escherichia coli. The assay is described as follows: Antibacterial activity against Escherichia coli Top10 assessed as cefamandole MIC by CLSI protocol based method (reference value: 2 ug/ml). The assay is classed as functional. The gist of the method:
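Broth microdilution in cation-adjusted Mueller-Hinton broth following CLSI. Strain carries a β-lactamase gene cloned in pTRC-99k (kanamycin marker); preculture in BHI with IPTG (500 μM) and kanamycin (50 μg/ml); IPTG (500 μM) also in plates to induce enzyme. β-Lactam MIC read with or without inhibitor at fixed 15 μM (4 μg/ml for avibactam; clavulanate 4 μg/ml). Median of five biological repeats from two independent experiments.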

Assay [3] is described as follows: Inhibition of OXA-48 expressed in Escherichia coli BL21 DE3 assessed as K2/Ki ratio using CENTA as substrate by spectrophotometry. The gist of the method: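 OXA-48 expressed in E. coli BL21(DE3) (IPTG 0.5 mM, 16°C, 18 h), purified by Ni-NTA and size exclusion. Carbamoylation k2/Ki by spectrophotometric progress curves with CENTA 100 μM as reporter, 20°C, 100 mM MES pH 6.4; inhibitor up to 100 μM; ≥6 curves from ≥2 independent experiments.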

In assay [4] the test system is Escherichia coli. The experiment in a line: Antibacterial activity against Escherichia coli Top10 without harboring CTX-M-15 assessed as amoxicillin MIC by CLSI protocol based method (reference value: 8 ug/ml). The assay is classed as functional.
A further assay has as its system Bacteria. The assay is described as follows: Inhibition of bacterial KPC-2 N132G mutant expressed in Escherichia coli BL21 DE3 assessed as K2/Ki ratio using nitrocefin as substrate by spectrophotometry. The gist of the method: (§1)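 His-tagged enzymes expressed in E. coli BL21(DE3) (IPTG 0.5 mM, 16°C, 18 h), purified by Ni-NTA and size exclusion in 25 mM Tris-HCl pH 7.5, 300 mM NaCl. Carbamoylation k2/Ki from progress curves, reporter nitrocefin 100 μM, 20°C, 100 mM MES pH 6.4; inhibitor up to 100 μM; ≥6 curves, ≥2 independent experiments.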

Assay [5] in a line: Inhibition of TEM1 (unknown origin) expressed in Escherichia coli BL21 DE3 assessed as K2/Ki ratio using nitrocefin as substrate by spectrophotometry. In a few lines: as §1
Assay [6] in a line: Inhibition of KPC-2 (unknown origin) expressed in Escherichia coli BL21 DE3 assessed as K2/Ki ratio using nitrocefin as substrate by spectrophotometry. The gist of the method:
as §1

Assay [7] deals with Enterobacter cloacae. The assay is described as follows: Inhibition of Enterobacter cloacae CTX-M-15 expressed in Escherichia coli BL21 DE3 assessed as K2/Ki ratio using nitrocefin as substrate by spectrophotometry. In a few lines:
as §1

The subject of assay [8] is Escherichia coli. The experiment in a line: Antibacterial activity against Escherichia coli Top10 harboring OXA-48 assessed as ertapenem MIC by CLSI protocol based method (reference value: 8 ug/ml). The assay is classed as functional.
For assay [9], the system named is Enterobacter cloacae. The assay is described as follows: Inhibition of Enterobacter cloacae CTX-M-15 N132G mutant expressed in Escherichia coli BL21 DE3 assessed as K2/Ki ratio using nitrocefin as substrate by spectrophotometry. In a few lines: as §1
The test system of assay [10] is Escherichia coli. The assay is described as follows: Antibacterial activity against Escherichia coli Top10 without harboring AmpC assessed as cefotaxime MIC by CLSI protocol based method (reference value: 0.125 ug/ml). The assay is classed as functional.
In assay [11] the test system is Escherichia coli. The experiment in a line: Antibacterial activity against Escherichia coli Top10 harboring TEM1 assessed as cefamandole MIC by CLSI protocol based method (reference value: 2048 ug/ml). The assay is classed as functional.
Assay [12] has as its system Escherichia coli. The experiment in a line: Antibacterial activity against Escherichia coli Top10 harboring CTX-M-15 assessed as amoxicillin MIC by CLSI protocol based method (reference value: 2048 ug/ml). The assay is classed as functional.
Assay [13] concerns Enterobacter cloacae. The experiment in a line: Inhibition of Enterobacter cloacae AmpC expressed in Escherichia coli BL21 DE3 assessed as K2/Ki ratio using nitrocefin as substrate by spectrophotometry. In a few lines: as §1
Assay [14] has as its system Escherichia coli. The experiment in a line: Antibacterial activity against Escherichia coli Top10 without harboring OXA-48 assessed as ertapenem MIC by CLSI protocol based method (reference value: < 0.03 ug/ml). The assay is classed as functional.
Assay [15] has as its system Escherichia coli. The experiment in a line: Antibacterial activity against Escherichia coli Top10 without harboring KPC-2 assessed as aztreonam MIC by CLSI protocol based method (reference value: 0.5 ug/ml). The assay is classed as functional.
Assay [16] concerns Escherichia coli. The assay is described as follows: Antibacterial activity against Escherichia coli Top10 harboring KPC-2 assessed as aztreonam MIC by CLSI protocol based method (reference value: 2048 ug/ml). The assay is classed as functional.

Take `NC(=O)[C@@H]1CC[C@@H]2CN1C(=O)N2OS(=O)(=O)[O-].[Na+]` [AVIBACTAM SODIUM]: the MIC came out at 1 µg/mL in the assay on Escherichia coli [1]; 2 µg/mL in the assay on Escherichia coli [2]; 2 µg/mL with Escherichia coli [4]; 0.5 µg/mL with Escherichia coli [8]; 0.125 µg/mL in the assay with Escherichia coli [10]; 2 µg/mL in the assay with Escherichia coli [11]. Besides, the minimum inhibitory concentration (MIC) was 2 µg/mL in the assay on Escherichia coli [12], under 0.03 µg/mL in the assay with Escherichia coli [14], 0.25 µg/mL in the assay with Escherichia coli [15] and 0.5 µg/mL in the assay on Escherichia coli [16]. The Ratio came to 980 M⁻¹ s⁻¹ in [3]; 53 M⁻¹ s⁻¹ in the assay on Bacteria; 88000 M⁻¹ s⁻¹ in assay [5]; 26000 M⁻¹ s⁻¹ in assay [6]; 130000 M⁻¹ s⁻¹ in the assay on Enterobacter cloacae [7]; 70 M⁻¹ s⁻¹ with Enterobacter cloacae [9]. Also, the Ratio in the assay with Enterobacter cloacae [13] came out at 18000 M⁻¹ s⁻¹.

In the case of `O=C1N2C[C@@H](CC[C@H]2Cn2ccnn2)N1OS(=O)(=O)[O-].[Na+]`, the MIC in the assay on Escherichia coli [1] came out at 16 µg/mL; in the assay on Escherichia coli [2], 2 µg/mL; in the assay on Escherichia coli [4], 8 µg/mL; in the assay on Escherichia coli [8], 8 µg/mL; with Escherichia coli [10], 0.125 µg/mL; in the assay with Escherichia coli [11], 8 µg/mL. Moreover, the MIC is 64 µg/mL with Escherichia coli [12], under 0.03 µg/mL with Escherichia coli [14], 0.25 µg/mL in the assay on Escherichia coli [15] and 512 µg/mL in the assay with Escherichia coli [16]. Further, the Ratio in assay [3] worked out at 140 M⁻¹ s⁻¹; in the assay with Bacteria it was 31 M⁻¹ s⁻¹; in [5] it was 1200 M⁻¹ s⁻¹; in assay [6] it was 280 M⁻¹ s⁻¹; with Enterobacter cloacae [7], 280 M⁻¹ s⁻¹; in the assay with Enterobacter cloacae [9], 6.6 M⁻¹ s⁻¹. In addition, the Ratio in the assay with Enterobacter cloacae [13] was determined as 210 M⁻¹ s⁻¹.

In the case of `O=C1N2C[C@@H](CC[C@H]2Cn2cc(-c3cccnc3)nn2)N1OS(=O)(=O)[O-].[Na+]`, the MIC worked out at 128 µg/mL with Escherichia coli [1]; 2 µg/mL in the assay with Escherichia coli [2]; 2 µg/mL in the assay on Escherichia coli [4]; 8 µg/mL with Escherichia coli [8]; 0.125 µg/mL in the assay with Escherichia coli [10]; 8 µg/mL with Escherichia coli [11]. The MIC in the assay on Escherichia coli [12] was 32 µg/mL; in the assay on Escherichia coli [14], under 0.03 µg/mL; in the assay with Escherichia coli [15], 0.25 µg/mL; in the assay on Escherichia coli [16] it was 32 µg/mL. The Ratio entry in assay [3] is “inactive”. For the same compound, the Ratio in [5] was determined as 1400 M⁻¹ s⁻¹; in assay [6], 550 M⁻¹ s⁻¹; in the assay on Enterobacter cloacae [7], 1700 M⁻¹ s⁻¹; with Enterobacter cloacae [13], 85 M⁻¹ s⁻¹.

In the case of `O=C1N2C[C@@H](CC[C@H]2Cn2cc(-c3ccccc3)nn2)N1OS(=O)(=O)[O-].[Na+]`, the minimum inhibitory concentration (MIC) with Escherichia coli [1] was determined as 128 µg/mL; in the assay with Escherichia coli [2], 4 µg/mL; with Escherichia coli [4], 8 µg/mL; in the assay with Escherichia coli [8] it was 8 µg/mL; in the assay on Escherichia coli [10], 0.25 µg/mL; with Escherichia coli [11], 16 µg/mL. Also, the MIC is 64 µg/mL with Escherichia coli [12], under 0.03 µg/mL in the assay on Escherichia coli [14], 0.25 µg/mL in the assay with Escherichia coli [15] and 64 µg/mL in the assay on Escherichia coli [16]. Besides, the Ratio in assay [3] turned out to be 110 M⁻¹ s⁻¹; in the assay with Bacteria it was 21 M⁻¹ s⁻¹; in [5], 4700 M⁻¹ s⁻¹; in [6], 930 M⁻¹ s⁻¹; in the assay with Enterobacter cloacae [7], 6900 M⁻¹ s⁻¹; in the assay with Enterobacter cloacae [9], 140 M⁻¹ s⁻¹. In addition, the Ratio in the assay with Enterobacter cloacae [13] amounted to 200 M⁻¹ s⁻¹.

With `CC(C)(C)OC(=O)NCCC(=O)Nc1ccc(-c2cn(C[C@@H]3CC[C@@H]4CN3C(=O)N4OS(=O)(=O)[O-])nn2)cc1.[Na+]`, the MIC with Escherichia coli [1] worked out at 128 µg/mL; in the assay on Escherichia coli [2] it was 2 µg/mL; in the assay on Escherichia coli [4], 8 µg/mL; with Escherichia coli [8], 16 µg/mL; in the assay with Escherichia coli [10], 0.125 µg/mL; with Escherichia coli [11], 256 µg/mL. Besides, the MIC in the assay on Escherichia coli [12] is 768 µg/mL; in the assay on Escherichia coli [14], under 0.03 µg/mL; in the assay with Escherichia coli [15], 0.5 µg/mL; with Escherichia coli [16], 512 µg/mL. The Ratio in [3] worked out at 150 M⁻¹ s⁻¹; in assay [5], 3700 M⁻¹ s⁻¹; in [6], 1100 M⁻¹ s⁻¹; in the assay on Enterobacter cloacae [7], 2400 M⁻¹ s⁻¹; with Enterobacter cloacae [13] it was 180 M⁻¹ s⁻¹.

For `O=C(O)C(F)(F)F.O=C1N2C[C@@H](CC[C@H]2Cn2cc(C3CCNCC3)nn2)N1OS(=O)(=O)O`, the MIC turned out to be 128 µg/mL in the assay on Escherichia coli [1]; 2 µg/mL with Escherichia coli [2]; 4 µg/mL in the assay with Escherichia coli [4]; 8 µg/mL with Escherichia coli [8]; 0.125 µg/mL in the assay with Escherichia coli [10]; 4 µg/mL in the assay with Escherichia coli [11]. The MIC with Escherichia coli [12] was 64 µg/mL; in the assay on Escherichia coli [14] it was under 0.03 µg/mL; in the assay on Escherichia coli [15], 0.25 µg/mL; in the assay on Escherichia coli [16] it was 32 µg/mL. The Ratio result in assay [3] is “inactive”. Besides, the Ratio in assay [5] was 3600 M⁻¹ s⁻¹; in assay [6], 340 M⁻¹ s⁻¹; in the assay on Enterobacter cloacae [7], 350 M⁻¹ s⁻¹; in the assay on Enterobacter cloacae [13] it was 26 M⁻¹ s⁻¹.
